This is an account of results in ChEMBL document CHEMBL3407494, “Design, synthesis, and biological evaluation of combretabenzodiazepines: a novel class of anti-tubulin agents” (J Med Chem, 2015).

Calls of active or inactive are those of the source. The rule behind the calls is not given here.

Data set [1] is described as follows: Cytotoxicity against human SH-SY5Y cells assessed as reduction in cell viability after 48 hrs by MTT assay. The class given is functional, cell-based. The method, boiled down:
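SH-SY5Y cells were exposed 48 h across a concentration range, then given MTT 250 μg/mL in Locke's solution for 1 h at 37 °C. Formazan was dissolved in isopropanol/0.1 M HCl and absorbance read at 570 nm. IC50 was taken from concentration-response curves; 8-12 determinations from 3 experiments.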
(In general: Tetrazolium dyes change colour on reduction, which living cells bring about.)

A short description of data set [2]: Cytotoxicity against human SH-SY5Y cells assessed as cell viability at 1 uM after 48 hrs by MTT assay. The class given is functional. The conditions noted are these: read-out: Activity. The gist of the method: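 SH-SY5Y cells in 24-well plates were treated 48 h with 1 μM compound. They were washed in Locke's solution (10 mM HEPES pH 7.6) and given MTT 250 μg/mL for 1 h at 37 °C. Formazan was dissolved in isopropanol/0.1 M HCl and read at 570 nm. Result is % viable cells, 8-12 determinations from 3 experiments.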

A short description of data set [3]: Cell cycle arrest in human SH-SY5Y cells assessed as accumulation at G0G1 phase at IC50 after 16 hrs by flow cytometry (reference value: 70.2 %). The class given is functional, cell-based. The method, boiled down: (§1)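 SH-SY5Y neuroblastoma cells were kept in 50% DMEM/50% F-12 with 10% FBS and 2 mM L-glutamine. Cells were exposed 16 h to vehicle or compound, washed in PBS and fixed in 70% EtOH at -20 °C. They were then treated with RNAse 100 μg/mL for 1 h at 37 °C and stained with 25 μg/mL propidium iodide plus 5 mM EDTA for 30 min at 4 °C in the dark. DNA content was read by flow cytometry; 3 experiments.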
In general terms: A flow cytometer gives signals particle by particle.

The nature of data set [4]: Cell cycle arrest in human SH-SY5Y cells assessed as accumulation at G0G1 phase at 3 times IC50 after 16 hrs by flow cytometry (reference value: 70.2 %). The class given is functional, cell-based. The gist of the method: as §1
Data set [5] is described as follows: Cell cycle arrest in human SH-SY5Y cells assessed as accumulation at G2/M phase at 3 times IC50 after 16 hrs by flow cytometry (reference value: 18.5 %). The data set is classed as functional, cell-based. The gist of the method: as §1
A short description of data set [6]: Cell cycle arrest in human SH-SY5Y cells assessed as accumulation at S phase at 3 times IC50 after 16 hrs by flow cytometry (reference value: 10.6 %). The class given is functional, cell-based. The gist of the method: as §1
For data set [7], the target named is T1, Tubulin (Homo sapiens) (UniProt P68371+Q9H4B7+P0DPH7+P68366+Q13509+Q71U36+P04350+Q3ZCM7+P07437+P68363+Q9BQE3+Q6PEY2+Q13885+Q9BVA1+Q9BUF5). The data set can be described thus: Inhibition of tubulin polymerization in human SH-SY5Y cells at 1 to 3 times IC50 after 16 hrs by immunocytochemistry. The data set is classed as cell-based.
A short description of data set [8]: Cell cycle arrest in human SH-SY5Y cells assessed as accumulation at S phase at IC50 after 16 hrs by flow cytometry (reference value: 10.6 %). The class given is functional, cell-based. The gist of the method: as §1
Data set [9] has as its target T1, Tubulin (Homo sapiens). The data set can be described thus: (§2) Inhibition of tubulin (unknown origin) polymerization by fluorescence assay. The data set is classed as protein-complex assay. The gist of the method:
(§3)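 Fluorescence-based kit assay. Tubulin was taken up in ice-cold buffer (80 mM PIPES, 2 mM MgCl2, 0.5 mM EGTA, 1 mM GTP, 20% glycerol) and added to wells containing compound or vehicle.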

Data set [10] has as its target Tubulin. The data set is described as §2. The class given is protein-complex assay, Homo sapiens. The method, boiled down:
as §3

A short description of data set [11]: Cell cycle arrest in human SH-SY5Y cells assessed as accumulation at G2/M phase at IC50 after 16 hrs by flow cytometry (reference value: 18.5 %). The class given is functional, cell-based. The method, boiled down: as §1
In data set [12] the target is T1, Tubulin (Homo sapiens). The data set can be described thus: Inhibition of tubulin polymerization in human SH-SY5Y cells at 3 times IC50 after 16 hrs by Western blot analysis. The class given is cell-based. A general note: In western blotting, separated proteins are transferred to a membrane and probed.
The target in data set [13] is T1, Tubulin (Homo sapiens). The data set can be described thus: Displacement of [3H]colchicine from tubulin (unknown origin) at 1 uM after 30 mins by beta-counting. The data set is classed as protein-complex assay. The gist of the method: (§4)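 It was preincubated 30 min at 37 °C with test compound at 1 or 10 μM, then given 0.2 μCi [3H]colchicine for 1 h at 37 °C. Samples were stopped with ice-cold water, filtered on nitrocellulose and counted by β-counter. Results are % inhibition, ≥7 replicates from 3 experiments.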

The nature of data set [14]: Metabolic stability in human liver microsomes assessed as peak area after 60 mins by LC-UV analysis in presence of NADPH. The class given is ADME. The settings on record: read-out: Stability. The gist of the method:
(§5)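 Human liver microsomes were incubated with compound alone, with NADPH, with NADPH+GSH (60 min; phase I), or with UDPGA (30 min; phase II). Extracts were analysed by LC-UV, and remaining substrate is reported as peak area % relative to controls without microsomes.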

In data set [15] the target is T1, Tubulin (Homo sapiens). Nature of the data set: Displacement of [3H]colchicine from tubulin (unknown origin) at 10 uM after 30 mins by beta-counting. The class given is protein-complex assay. The gist of the method:
as §4

Data set [16] can be described thus: Metabolic stability in human liver microsomes assessed as peak area after 30 mins by LC-UV analysis in presence of NADPH and UDPGA. The conditions noted are these: read-out: Stability. The class given is ADME. The gist of the method: as §5
Data set [17] is described as follows: Metabolic stability in human liver microsomes assessed as peak area after 60 mins by LC-UV analysis. The data set is classed as ADME. The settings on record: read-out: Stability. The method, boiled down: as §5
A short description of data set [18]: Metabolic stability in human liver microsomes assessed as peak area after 60 mins by LC-UV analysis in presence of NADPH and GSH. The data set is classed as ADME. The settings on record: read-out: Stability. The gist of the method:
as §5

One may read the IC50 as the point on the concentration scale where inhibition reaches its midpoint. As for `COc1ccc2c(c1)N(C)C(=O)CN=C2c1cc(OC)c(OC)c(OC)c1`, the IC50 in data set [1] was 0.28 µM. Besides, the viability at 1 µM in [2] was determined as 32.9%.

For `COc1cc(C2=NCC(=O)N3COc4c(OC)ccc2c43)cc(OC)c1OC`, in data set [2], the viability at 1 µM came out at 95.2%.

By inhibition is commonly meant the change of the read-out against control, counted positive when it falls. As to `COc1ccc2c(c1)NC(=O)CN=C2c1cc(OC)c(OC)c(OC)c1`, the Activity in data set [3] was 45.5%; in data set [4], 45.5%; in data set [5], 35%; in data set [6], 19.3%; in [8], 2.1%; in data set [11], 34.6%. For the same compound, the IC50 amounted to 0.0251 µM in data set [1] and 9 µM in data set [10]. Besides, the viability at 1 µM in [2] was found to be 24.7%. Also, the inhibition entry in [7] and in data set [12] was “Active” throughout. Also, in [9], the inhibition entry is “Dose-dependent effect”.

Consider `COc1cc2c(cc1O)C(c1cc(OC)c(OC)c(OC)c1)=NCC(=O)N2`, for which, in data set [1], the IC50 was found to be 0.415 µM. The viability at 1 µM in [2] is 64.8%.

Take `COc1ccc2c(c1O)NC(=O)CN=C2c1cc(OC)c(OC)c(OC)c1`: the Activity was 48% in [3]; 47.5% in data set [4]; 34.4% in data set [5]; 17.9% in [6]; 18.9% in data set [8]; 33% in [11]. Moreover, the figures for the inhibition in [13] and in [15] were 48% and 80%, respectively. Moreover, the remaining at 1 h in [14] was 96%; in data set [17], 95%; in data set [18], 97%. In addition, the half-inhibitory concentration (IC50) in data set [1] turned out to be 0.0039 µM; in [10], 1.3 µM. Further, in data set [2], the viability at 1 µM was determined as 27.5%. The inhibition result in data set [7] and in data set [12] was “Active” each time. In data set [16], the remaining at 0.5 h is 92%.

Turning to `COc1cc(C2=NCC(=O)Nc3c2ccc(OC)c3OC)cc(OC)c1OC`, in [1], the IC50 is 0.0903 µM. Further, the viability at 1 µM in data set [2] was found to be 46.8%.

For `COc1cc(C2=NCC(=O)Nc3cc4c(cc32)OCO4)cc(OC)c1OC`, the Activity in [3] was 49.1%; in data set [4], 49.3%; in data set [5], 37.7%; in data set [6] it was 12.6%; in [8], 12.6%; in data set [11], 38.1%. Besides, the IC50 in data set [1] is 0.071 µM; in data set [10], 13.6 µM. Besides, the viability at 1 µM in [2] stood at 35.1%. For the same compound, the inhibition result in data set [7] and in [12] was “Active” each time. Moreover, in data set [9], the inhibition entry is “Dose-dependent effect”.

Take `COc1cc(C2=NCC(=O)N(C)c3c2ccc(OC)c3OC)cc(OC)c1OC`: in data set [2], the viability at 1 µM turned out to be 76.4%.

Regarding `COc1ccc(/C=C\c2cc(OC)c(OC)c(OC)c2)cc1O` [COMBRETASTATIN A4], the Activity in data set [3] was found to be 51.1%; in [4] it was 52.7%; in data set [5], 35.4%; in data set [6], 11.4%; in data set [8] it was 10%; in data set [11], 38.4%. In addition, the remaining at 1 h in data set [14] stood at 75%; in [17], 100%; in data set [18] it was 67%. In addition, the half-inhibitory concentration (IC50) in data set [1] came out at 0.0027 µM. In addition, in data set [2], the viability at 1 µM worked out at 33.4%. For the same compound, the remaining at 0.5 h in data set [16] is 39%.

For `COc1cc(C2=NCC(=O)N(C)c3cc4c(cc32)OCO4)cc(OC)c1OC`, the viability at 1 µM in [2] was found to be 46.4%.

In the case of `COc1cc2c(cc1OC)C(c1cc(OC)c(OC)c(OC)c1)=NCC(=O)N2`, the viability at 1 µM in [2] came to 102%.

Take `COc1ccc2c(c1)C(c1cc(OC)c(OC)c(OC)c1)=NCC(=O)N2C`: the IC50 in data set [1] turned out to be 0.862 µM. Moreover, in data set [2], the viability at 1 µM worked out at 44.4%.

With `COc1cc2c(cc1OC)N(C)C(=O)CN=C2c1cc(OC)c(OC)c(OC)c1`, the viability at 1 µM in data set [2] stood at 105%.

With `COc1ccc2c(c1)C(c1cc(OC)c(OC)c(OC)c1)=NCC(=O)N2`, the half-maximal inhibitory concentration (IC50) in data set [1] was determined as 0.256 µM. In addition, in data set [2], the viability at 1 µM is 33.9%.
